Source: PubChem (several laboratories)
GalR3 antag – GalR3 antagonists in HEK293 cells, primary screen, cell-based, fluorescence readout. inhibition, % at 3 µM. Galanin receptor type 3 (Homo sapiens), O60755. HEK293 GalR3-CNG cAMP membrane potential fluorescence; galR3 body fused to GalR1 C-terminus. 0.44% of 360,000 active. AID 651719, 2012;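 active means inhibition above the screen-wide average plus 3 SD, cut at about 13% in these data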;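 further: forskolin and galanin both at EC90 stimulate the cells; cAMP rise reported by CNG channel membrane potential dye signal; 0% = forskolin plus galanin with DMSO and 100% = forskolin alone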
Target sequence (O60755 1-299 limits assumed): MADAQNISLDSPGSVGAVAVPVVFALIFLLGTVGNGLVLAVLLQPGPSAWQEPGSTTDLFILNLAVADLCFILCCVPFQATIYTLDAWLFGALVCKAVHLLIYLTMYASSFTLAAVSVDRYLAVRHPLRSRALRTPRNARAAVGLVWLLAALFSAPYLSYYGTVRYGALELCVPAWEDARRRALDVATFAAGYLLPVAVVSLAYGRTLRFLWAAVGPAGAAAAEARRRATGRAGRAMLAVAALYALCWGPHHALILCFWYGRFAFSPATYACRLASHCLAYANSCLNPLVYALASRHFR
NR2E3 ag-1 – NR2E3 agonists in two-hybrid cells, primary screen, cell-based, luminescence, CHO-S, Gal4-NCOR/VP16-NR2E3; Photoreceptor-specific nuclear receptor (Homo sapiens), Q9Y5X4; luciferase; inhibition of corepressor binding, % at 3.98 µM; 0.35% of 360,000 active; AID 602229, 2012;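 active means inhibition above the mean of all tested compounds plus 3 SD, cut at about 70% in these data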;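 further: 0% = DMSO with NR2E3 transfected cells and 100% = cells lacking NR2E3 construct; higher means lower luciferase signal from less NR2E3 corepressor binding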
697 NFkB inh – inhibitors of PMA/ionomycin-induced NF-kB reporter, 697 cells, primary screen, B-cell NF-kB inhibitor project, cell-based, luminescence, uHTS; 697 B-cell NF-kB luciferase reporter, 16 h; inhibition, % at 4 µM; 0.33% of 330,000 active; AID 435022, 2010; in the data active means inhibition above about 35%
NR2E3 ag-2 – inhibitors of NR2E3-RetCOR corepressor binding, primary screen, NR2E3 agonist project, biochemical, TR-FRET, GST-NR2E3, biotin-RetCOR. Photoreceptor-specific nuclear receptor (Homo sapiens), Q9Y5X4. 1536-well. inhibition of corepressor binding, % at 4.78 µM. 0.12% of 320,000 active;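 active means percent inhibition above the cutoff of mean plus 3 SD of all tested compounds, set per screening campaign, cut at about 20% in these data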;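 further: 0% = DMSO wells and 100% = biotin wells as full block of FRET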
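Material – GST-tagged NR2E3 plus biotinylated RetCOR corepressor · Quantity – NR2E3 fusion 1.35 nM · Times – 5 h incubation at 4 °C · Medium – pH 7.5 Tris-based buffer · Technique – TR-FRET, Eu(K)-anti-GST donor, streptavidin-D2 acceptor, ex 340, em 617/671 nm · Benchmarks – high control biotin, low control 0.6% DMSO · Format – 1536-well plates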
Jurkat NFkB inh – inhibitors of induced NF-kB luciferase reporter, primary screen, TCR NF-kB activation inhibitor project, cell-based, luminescence, uHTS | AID 435003, 2010 | Jurkat, PMA/ionomycin-induced NF-kB luciferase reporter | 0.53% of 330,000 active | inhibition, % at 4 µM; in the data active means inhibition above about 50%
JMJD2C inh – inhibitors of GASC-1 histone demethylase, primary screen, biochemical, fluorescence, DELFIA europium; Lysine-specific demethylase 4C (Homo sapiens), Q9H3R0; GST-JMJD2C(1-420) H3K9me3 demethylation; inhibition, % at 2.35 µM; 0.069% of 330,000 active;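 active means more than half of a compound's replicate wells show inhibition beyond 50%, single wells judged on their own value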;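 further: signal counts dimethyl H3K9 product captured on neutravidin plate; 0% = median of DMSO wells and 100% = 0.3 times that DMSO median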
GalR3 conf – GalR3 antagonist hit confirmation, cell-based, fluorescence, triplicate. shares compounds with GalR3 antag. HEK293 GalR3 CNG cAMP biosensor, membrane potential fluorescence; galR3 fused to GalR1 carboxy tail; challenged with forskolin and galanin at EC90. inhibition, % at 3 µM. 59% of 1,600 active. AID 652245, 2013;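 active means inhibition above the primary screen's cutoff, the mean inhibition of all screened compounds plus 3 SD, cut at about 13% in these data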;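 further: 0% = forskolin plus galanin and 100% = forskolin alone with DMSO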
HEK-CNG parental – nonspecific cAMP agonists in parental HEK-CNG cells, counter-screen for GalR3 antagonist project, cell-based, fluorescence, high throughput; shares compounds with GalR3 antag; HEK293-CNG parental cells, cAMP membrane potential fluorescence; normalised: DMSO wells 0%, forskolin wells 100%; activation, % at 3 µM; 10% of 1,600 active; AID 652268, 2013; in the data active means activation above about 1.3%
The depositor's hits bear a star. In the library only some 1.5% were active in any assay of this set; here they are far more common.

Results for Nc1cc(=O)[nH]c(SCC(=O)NCC2CCCO2)n1 (configuration not stated) ?
GalR3 antag: 13*; NR2E3 ag-1: -18; 697 NFkB inh: -19; NR2E3 ag-2: -1; Jurkat NFkB inh: -3; JMJD2C inh: 4; GalR3 conf: -4; HEK-CNG parental: 0

How did COc1ccc(N2C(=O)CC(NCc3ccc(F)cc3)C2=O)cc1 (configuration not stated) do in these assays?
GalR3 antag: 15*; NR2E3 ag-1: -9; 697 NFkB inh: 7; NR2E3 ag-2: 1; Jurkat NFkB inh: 10; JMJD2C inh: 6; GalR3 conf: 14*; HEK-CNG parental: 0

What do the screens show for `O=C(/C=C/c1ccccc1)NC(NC(=S)Nc1cccc(O)c1)C(Cl)(Cl)Cl` (configuration not stated)?
GalR3 antag: 18*; NR2E3 ag-1: -6; 697 NFkB inh: -12; NR2E3 ag-2: -5; Jurkat NFkB inh: 0; JMJD2C inh: -4; GalR3 conf: 17*; HEK-CNG parental: -1

Results for NC(=O)c1ccccc1OCC(=O)Nc1ccc2c(c1)CCC2 ?
GalR3 antag: -4; NR2E3 ag-1: -50; 697 NFkB inh: -45; NR2E3 ag-2: 5; Jurkat NFkB inh: -41

How did Cn1cnc([N+](=O)[O-])c1S(=O)(=O)c1ccc(Cl)cc1 do in these assays?
GalR3 antag: 13*; NR2E3 ag-1: 11; JMJD2C inh: 4; GalR3 conf: 1; HEK-CNG parental: 0

How did CC12CCC(C(=O)Nc3ncc([N+](=O)[O-])s3)(OC1=O)C2(C)C (configuration not stated) do in these assays?
NR2E3 ag-1: -4; 697 NFkB inh: 0; NR2E3 ag-2: 2; Jurkat NFkB inh: 3; JMJD2C inh: -3
